Six compounds from ChEMBL document CHEMBL1143078, “Synthesis and anti-Helicobacter pylori activity of 5-(nitroaryl)-1,3,4-thiadiazoles with certain sulfur containing alkyl side chain” (Bioorg Med Chem Lett, 2008) can be followed below.

The test system of assay [1] is Staphylococcus epidermidis. Briefly: Antibacterial activity against Staphylococcus epidermidis ATCC 12228 after 18 hrs by serial dilution method. It is filed as functional. Conditions: ATCC 12228, 18 h. Summed up:
(§1)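 Agar dilution MIC. Compound stock diluted with water, then serially doubled in melted Mueller–Hinton agar to 64, 32, 16 and 8 µg/mL. Plates inoculated with 1-5 × 10^4 CFU and incubated 18 h at 37 °C. MIC is the lowest concentration giving no visible growth.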

A further assay deals with Aspergillus niger. The assay can be described thus: Antifungal activity against Aspergillus niger PTCC 5012 after 72 hrs by agar dilution method. Type of assay: functional. Summed up:
(§2)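 Agar dilution on Sabouraud dextrose agar. Compound stocks in DMSO. Inocula about 10^5 CFU/mL from log-phase broth cultures. Plates run in triplicate at 30 °C: about 24–48 h for yeasts, about 72 h for moulds, about 168 h for dermatophytes. MIC is the lowest concentration with no visible growth on the plate.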

The test system of another assay is Candida albicans. The assay can be described thus: Antifungal activity against Candida albicans PTCC 5027 after 72 hrs by agar dilution method. It is filed as functional. On the technique in general: In agar dilution the substance is mixed into plates at graded concentrations.
Assay [2] deals with Helicobacter pylori. The assay can be described thus: Antibacterial activity against Helicobacter pylori isolate assessed as inhibition zone diameter at 16 ug/disk after 3-5 days by paper disk diffusion assay. Type of assay: functional. Summed up:
(§3)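 Filter-paper disk diffusion (6 mm disks), with the compound applied in 40 µL methanol and dried. Disks placed on Mueller–Hinton agar with 7% defibrinated horse blood, inoculated with 48 h H. pylori clinical-isolate suspension at 2 McFarland (10^7-10^8 CFU/mL). Incubated 3–5 days at 37 °C microaerophilically (5% O2, 15% CO2, 80% N2). Mean inhibition-zone diameter (mm) from triplicates.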
On the technique in general: Agar diffusion results depend on both activity and mobility in agar.

In assay [3] the test system is Helicobacter pylori. Briefly: Antibacterial activity against Helicobacter pylori isolate assessed as inhibition zone diameter at 0.5 ug/disk after 3-5 days by paper disk diffusion assay. Type of assay: functional. Summed up:
as §3

For assay [4], the system named is Helicobacter pylori. The assay can be described thus: Antibacterial activity against metronidazole-sensitive Helicobacter pylori assessed as inhibition zone diameter at 16 ug/disk after 3-5 days by paper disk diffusion assay. Type of assay: functional. In a few lines:
(§4)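 Filter paper disks (6 mm) loaded with compound in 40 μL methanol, dried, placed on Mueller–Hinton agar with 7% defibrinated horse blood pre-inoculated with H. pylori suspension (2 McFarland, 10⁷-10⁸ CFU/mL; 48 h cultures checked for coccoid forms); incubated microaerophilically (5% O2, 15% CO2, 80% N2) at 37 °C for 3–5 days; mean inhibition zone diameter (mm) of triplicates.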

Assay [5] relates to Helicobacter pylori. The assay can be described thus: Antibacterial activity against Helicobacter pylori isolate assessed as inhibition zone diameter at 4 ug/disk after 3-5 days by paper disk diffusion assay. Type of assay: functional. In a few lines: as §3
Assay [6] in a line: Cytotoxicity against mouse NIH/3T3 cells after 72 hrs by MTT assay. Type of assay: cell-based. Conditions: NIH3T3, 72 h. Summed up: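 NIH/3T3 mouse fibroblasts in exponential phase trypsinized and seeded at 5×10^4 cells/mL, then given serially diluted compound in triplicate and incubated 72 h. MTT (5 mg/mL solution) added for 1 h, formazan dissolved in DMSO, absorbance read at 492 nm. IC50 calculated from dose-response curves versus untreated controls, as mean ± SD of triplicates.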
Background: Formazan colour is commonly taken as a measure of viable cells.

The subject of assay [7] is Helicobacter pylori. Briefly: Antibacterial activity against metronidazole-sensitive Helicobacter pylori assessed as inhibition zone diameter at 32 ug/disk after 3-5 days by paper disk diffusion assay. It is filed as functional. Summed up:
as §3

Assay [8] has as its system Helicobacter pylori. The assay can be described thus: Antibacterial activity against Helicobacter pylori isolate assessed as inhibition zone diameter at 1 ug/disk after 3-5 days by paper disk diffusion assay. Type of assay: functional. In a few lines:
as §3

Assay [9] has as its system Helicobacter pylori. Briefly: Antibacterial activity against Helicobacter pylori isolate assessed as inhibition zone diameter at 32 ug/disk after 3-5 days by paper disk diffusion assay. Type of assay: functional. Summed up: as §3
The subject of another assay is Saccharomyces cerevisiae. Briefly: Antifungal activity against Saccharomyces cerevisiae PTCC 5177 after 72 hrs by agar dilution method. Type of assay: functional.
Assay [10] deals with Helicobacter pylori. Briefly: Antibacterial activity against Helicobacter pylori isolate assessed as inhibition zone diameter at 8 ug/disk after 3-5 days by paper disk diffusion assay. It is filed as functional. In a few lines:
as §3

A further assay deals with Klebsiella pneumoniae. Briefly: Antibacterial activity against Klebsiella pneumoniae ATCC 10031 after 18 hrs by serial dilution method. It is filed as functional. Conditions: ATCC 10031, 18 h. In a few lines:
as §1

A further assay concerns Nannizzia gypsea. Briefly: Antifungal activity against Microsporum gypseum PTCC 5070 after […] by agar dilution method. It is filed as functional. Summed up: as §2
A further assay deals with Escherichia coli. The assay can be described thus: Antibacterial activity against Escherichia coli ATCC 8739 after 18 hrs by serial dilution method. It is filed as functional. The following applies: ATCC 8739, 18 h. Summed up:
as §1

For a further assay, the system named is Staphylococcus aureus. The assay can be described thus: Antibacterial activity against Staphylococcus aureus ATCC 6538P after 18 hrs by serial dilution method. Type of assay: functional. Summed up: as §1
Assay [11] deals with Helicobacter pylori. Briefly: Antibacterial activity against metronidazole-sensitive Helicobacter pylori assessed as inhibition zone diameter at 8 ug/disk after 3-5 days by paper disk diffusion assay. It is filed as functional. Summed up: as §3
The test system of assay [12] is Helicobacter pylori. The assay can be described thus: Antibacterial activity against Helicobacter pylori isolate assessed as inhibition zone diameter at 2 ug/disk after 3-5 days by paper disk diffusion assay. Type of assay: functional. In a few lines:
as §3

Assay [13] concerns Helicobacter pylori. The assay can be described thus: Antibacterial activity against metronidazole-resistant Helicobacter pylori assessed as inhibition zone diameter at 32 ug/disk after 3-5 days by paper disk diffusion assay. It is filed as functional. In a few lines: as §4
Assay [14] has as its system Helicobacter pylori. Briefly: Antibacterial activity against metronidazole-resistant Helicobacter pylori assessed as inhibition zone diameter at 8 ug/disk after 3-5 days by paper disk diffusion assay. Type of assay: functional. Summed up: as §4

Usually MIC stands for the smallest concentration in the dilution series that meets the test's criterion for growth inhibition. A low value points to greater potency. Broadly, the IC50 is the concentration that inhibits the measured activity by half. High values mean a need for much substance, low ones inhibition by little substance.

Structures are written as SMILES. ≈ marks a conversion by molar mass, not a printed value.

For `CCSCCSc1nnc(-c2ccc([N+](=O)[O-])s2)s1`, the MIC in [1] was 32 µg/mL (≈ 96 µM); against Aspergillus niger, greater than 32 µg/mL; against Candida albicans, greater than 32 µg/mL; in the assay on Saccharomyces cerevisiae it was greater than 32 µg/mL; in the assay with Klebsiella pneumoniae it was greater than 32 µg/mL; against Nannizzia gypsea it was greater than 32 µg/mL. Further, the MIC against Escherichia coli and with Staphylococcus aureus was greater than 32 µg/mL each time. Further, the Activity in the assay with Helicobacter pylori [2] is 47 mm; in the assay with Helicobacter pylori [3], 16.8 mm; in the assay with Helicobacter pylori [4] it was 50 mm; in the assay on Helicobacter pylori [5], 37.1 mm; with Helicobacter pylori [7], 50 mm; in the assay on Helicobacter pylori [8] it was 22.9 mm. The Activity in the assay with Helicobacter pylori [9] worked out at 47.2 mm; with Helicobacter pylori [10], 44.4 mm; in the assay on Helicobacter pylori [11] it was 50 mm; in the assay with Helicobacter pylori [12], 28.9 mm. Further, half-maximal inhibition in assay [6] (IC50) required 4.5 µg/mL (≈ 13.5 µM).

For `CCS(=O)(=O)CCSc1nnc(-c2cccc([N+](=O)[O-])c2)s1`, the MIC was 32 µg/mL (≈ 89 µM) in [1]; greater than 32 µg/mL in the assay on Aspergillus niger; greater than 32 µg/mL against Candida albicans; greater than 32 µg/mL against Saccharomyces cerevisiae; greater than 32 µg/mL with Klebsiella pneumoniae; greater than 32 µg/mL with Nannizzia gypsea. Further, the minimal inhibitory concentration (MIC) with Escherichia coli and with Staphylococcus aureus was greater than 32 µg/mL throughout. For the same compound, the Activity was determined as 6 mm with Helicobacter pylori [4], 26 mm in the assay on Helicobacter pylori [7], 25 mm with Helicobacter pylori [13] and 6 mm in the assay on Helicobacter pylori [11].

For `CCS(=O)(=O)CCSc1nnc(-c2ccc([N+](=O)[O-])cc2)s1`, the MIC in [1] was 32 µg/mL (≈ 89 µM); in the assay with Aspergillus niger it was greater than 32 µg/mL; in the assay on Candida albicans it was greater than 32 µg/mL; with Saccharomyces cerevisiae it was greater than 32 µg/mL; with Klebsiella pneumoniae, greater than 32 µg/mL; with Nannizzia gypsea, greater than 32 µg/mL. The minimal inhibitory concentration (MIC) against Escherichia coli and in the assay on Staphylococcus aureus was greater than 32 µg/mL throughout. Further, the Activity was 24 mm with Helicobacter pylori [4], 30 mm with Helicobacter pylori [7], 27 mm in the assay on Helicobacter pylori [13] and 19 mm with Helicobacter pylori [11].

For `CCS(=O)(=O)CCSc1nnc(-c2ncc([N+](=O)[O-])n2C)s1`, the MIC was 32 µg/mL (≈ 88 µM) in [1]; greater than 32 µg/mL against Aspergillus niger; greater than 32 µg/mL in the assay with Candida albicans; greater than 32 µg/mL with Saccharomyces cerevisiae; greater than 32 µg/mL with Klebsiella pneumoniae; greater than 32 µg/mL in the assay on Nannizzia gypsea. Further, the MIC in the assay on Escherichia coli and against Staphylococcus aureus was greater than 32 µg/mL throughout. In addition, the Activity in the assay with Helicobacter pylori [2] worked out at 35.8 mm; in the assay with Helicobacter pylori [3], 8.5 mm; in the assay on Helicobacter pylori [14] it was 36 mm; in the assay on Helicobacter pylori [4], 40 mm; in the assay on Helicobacter pylori [5] it was 23.4 mm; in the assay on Helicobacter pylori [7] it was 47 mm. Further, the Activity in the assay with Helicobacter pylori [8] is 11.9 mm; with Helicobacter pylori [9], 40.7 mm; with Helicobacter pylori [10] it was 29.7 mm; with Helicobacter pylori [11], 35 mm; in the assay with Helicobacter pylori [12], 16.5 mm. Moreover, in assay [6], inhibition was half-maximal at 100 µg/mL (≈ 275 µM) (IC50).

For `CCSCCSc1nnc(-c2cccc([N+](=O)[O-])c2)s1`, the MIC in assay [1] was 32 µg/mL (≈ 97.7 µM); with Aspergillus niger, greater than 32 µg/mL; with Candida albicans, greater than 32 µg/mL; in the assay with Saccharomyces cerevisiae, greater than 32 µg/mL; against Klebsiella pneumoniae, greater than 32 µg/mL; against Nannizzia gypsea, greater than 32 µg/mL. The MIC against Escherichia coli and against Staphylococcus aureus was greater than 32 µg/mL each time. Further, the Activity in the assay on Helicobacter pylori [4] is on record as 6 mm; in the assay with Helicobacter pylori [7] it was 9 mm; with Helicobacter pylori [11], 6 mm.

On to `CCSCCSc1nnc(-c2ccc([N+](=O)[O-])cc2)s1`, for which the MIC is 32 µg/mL (≈ 97.7 µM) in assay [1]; greater than 32 µg/mL against Aspergillus niger; greater than 32 µg/mL with Candida albicans; greater than 32 µg/mL against Saccharomyces cerevisiae; greater than 32 µg/mL in the assay with Klebsiella pneumoniae; greater than 32 µg/mL in the assay with Nannizzia gypsea. Besides, the MIC against Escherichia coli and in the assay with Staphylococcus aureus was greater than 32 µg/mL each time. Moreover, the Activity with Helicobacter pylori [4] is given as 16 mm; with Helicobacter pylori [7], 20 mm; with Helicobacter pylori [11] it was 6 mm.
